Measured values from PMC4136667 (Journal of Medicinal Chemistry, 2014).

Molecular target: human ΔF508–CFTR (Homo sapiens, UniProt P13569, DEL508-508)
Experiment: ΔF508–CFTR corrector activity assay
Format: cell-based
Details: for Corrector activity (in words): ΔF508–CFTR FRT cells; for Vmax higher than benchmark bithiazole corr4a: difference to corr4a (475 μM/s); for Increase of Vmax compared to benchmark bithiazole corr4a: relative to corr4a
How it was run: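 FRT cells stably coexpressing human ΔF508–CFTR and YFP-H148Q/I152L were grown 24 h at 37 °C, then exposed 16–20 h to test compound at various concentrations, with DMSO vehicle and a bithiazole positive control. Cells were PBS-washed and given forskolin (20 μM) plus genistein (50 μM) for 20 min. Fluorescence (ex 500, em 535 nm) was recorded 2 s before and 12 s after adding iodide-for-chloride PBS. Initial rate came from an exponential fit, normalized to initial fluorescence. Vmax came from Hill fitting of concentration–activity data.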

## COc1ccc(Cl)cc1Nc1nc2c(s1)CCCCc1nc(N)sc1-2 [8a, N9-(5-Chloro-2-methoxyphenyl)-4,5,6,7-tetrahydrocycloocta[1,2-d:3,4-d′]bis(thiazole)-2,9-diamine]
  Corrector activity (in words): modest correctors

## COc1ccc(Cl)cc1Nc1nc2c(s1)CCCc1nc(N)sc1-2 [7a, N8-(5-Chloro-2-methoxyphenyl)-5,6-dihydro-4H-cyclohepta[1,2-d:3,4-d′]bis(thiazole)-2,8-diamine]
  Corrector activity (in words): modest correctors

## COC(=O)CCC(=O)Nc1nc2c(s1)-c1nc(Nc3cc(Cl)ccc3OC)sc1CCC2 [9e, Methyl 4-((8-((5-chloro-2-methoxyphenyl)amino)-5,6-dihydro-4H-cyclohepta[1,2-d:3,4-d′]bis(thiazole)-2-yl)amino)-4-oxobutanoate]
  Vmax higher than benchmark bithiazole corr4a: 200 µM/s
  Increase of Vmax compared to benchmark bithiazole corr4a: 1.5 fold

## COc1ccc(Cl)cc1Nc1nc2c(s1)CCCCc1nc(NC(=O)C(C)C)sc1-2 [10c, N-(9-((5-Chloro-2-methoxyphenyl)amino)-4,5,6,7-tetrahydrocycloocta [1,2-d:3,4-d′]bis(thiazole)-2-yl)isobutyramide]
  Vmax higher than benchmark bithiazole corr4a: 200 µM/s
  Increase of Vmax compared to benchmark bithiazole corr4a: 1.5 fold
